Reference: PubChem BioAssay
Inconclusive results are not listed.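 How the source made its calls, unless noted: active means viability increase at or above a cutoff of the median across tested compounds plus 3 SD (cut at about 8.5% in these data, passing the limit was not always enough); inconclusive means some gains above the cutoff, reason not given; inactive means the rest.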

Experiments:
[1] = S. cerevisiae growth inhibition in permissive medium (OD615), pilot counter-assay for S. cerevisiae lifespan shortening project, permissive growth control (AID 705;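 active means growth inhibition above 25% in both replicates, a cutoff set 3 SD above the mean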); details: OD615, 24 h, at 10 µM, hits give high values
Method in brief: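 Material: engineered DeaD yeast; compound dosing: one dose 10 µM, DMSO 0.25% final; measure: yeast growth inhibition indicated by reduced 24 h OD615; detection: OD615 turbidity read; incubation: cells pre-grown 4 h, then 24 h compound exposure, 30 °C humidified; medium: permissive synthetic complete medium with raffinose and galactose carbon sources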

[2] = S. cerevisiae growth inhibition in restrictive medium, OD615, pilot screen, restrictive growth control, yeast lifespan reduction project (AID 706;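 active means growth inhibition above a set limit, 3 SD over mean compound inhibition, in both replicates, cut at about 43% in these data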;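 further: modified DeaD lifespan yeast strain shifted to restrictive glucose medium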); details: OD615, 48 h, at 10 µM, hits give high values
Method in brief: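 material = engineered S. cerevisiae DeaD strain | medium = glucose-based CSMM-D restrictive medium | times = 4 h pre-incubation, 48 h exposure at 30 °C | technique = OD615 absorbance reading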

[3] = doxorubicin toxicity protection in MRP-1 cells – H69AR cells, CellTiter-Glo, duplicate, MRP-1 activator project, pilot screen (AID 807); details: H69AR viability with doxorubicin, CellTiter-Glo luminescence; at 10 µM; hits give high values;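 further: compound pretreatment 18-22 h then 72 h combined with doxorubicin; 0% = doxorubicin alone and 100% = vehicle without doxorubicin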
[4] = viability of HCT116 without oncogenic beta-catenin – human colon tumor cells, pilot screen (AID 823;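 active means cell viability at or below a set limit in both duplicate runs, the limit being the all-compound median minus 4 SD, cut at about 23% in these data, passing the limit was not always enough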;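 further: 0% = wells killed by 20 µM Hyamine and 100% = untreated DMSO cell wells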); details: HCT116 beta-catenin knockout viability, CellTiter-Glo, 60 h; at 10 µM; hits give low values
[5] = viability of PTEN-null HCT116 cells – cell-based, HCT116 clonal line, CellTiter-Glo, pilot screen (AID 824;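 active means viability at or below 27.92% in each of two runs, the all-compound median minus 4 SD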;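 further: 0% = 20 µM Hyamine control and 100% = vehicle cell control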); details: HCT116 PTEN-deleted viability, 60 h, at 10 µM, hits give low values
[6] = RAM pathway blockade in budding yeast – dse1pr::URA3 reporter, 5-FOA selection, pilot screen (AID 869;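 active means inhibition over a set limit, the all-compound mean plus 3 SD, in both replicate runs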;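 further: 0% = DMSO wells with no growth and 100% = 10 µM 1-NA-PP1 with full growth; RAM network block rescues cells from 5-FOA so hits raise OD615 growth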); details: S. cerevisiae dse1pr::URA3 5-FOA growth, OD615, 2 d; at 10 µM; hits give high values; strain carries analog-sensitive mutant Cbk1 kinase
[7] = RAM signaling pathway blockade in yeast – S. cerevisiae, Pdr1DBD-CYC8 efflux-inhibited sensitized strain, primary screen (AID 1298;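 active means RAM network inhibition above 8.4% in each of two replicates, 3 SD over the compound average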;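 further: 0% = DMSO untreated cells without growth and 100% = 10 µM 1-NA-PP1 full growth; higher means more yeast growth rescued from 5-FOA killing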); details: S. cerevisiae cbk1-as DSE1-URA3 strain, 5-FOA growth OD615, 2 d; at 50 µM; hits give high values

CCCc1ccc(Oc2cn[nH]c2-c2ccc(O)cc2O)cc1
inactive: growth inhibition [1] -16.3% | growth inhibition [2] -10.3% | viability increase [3] -3.5% | viability [4] 82.4% | viability [5] 78.7% | inhibition [6] 0.7% | RAM network inhibition [7] 2.88%

COCC(C)NC(=O)NC1(C(F)(F)F)Oc2ccc(Cl)cc2O1 (configuration not stated)
inactive: growth inhibition [1] -10% | growth inhibition [2] -25.1% | viability increase [3] -5.78% | viability [4] 32.7% | viability [5] 38% | inhibition [6] 0.985% | RAM network inhibition [7] 4.1%

COc1ccc(C(=O)Nc2cccnc2)cc1S(=O)(=O)N1CCOCC1
inactive: growth inhibition [1] -8.01% | growth inhibition [2] -10.6% | viability increase [3] -0.17% | viability [4] 103% | viability [5] 99.1% | inhibition [6] 0.84% | RAM network inhibition [7] 0.46%

CC(=O)Oc1cccc(N2C(=O)C3CC=C(Cl)CC3C2=O)c1 (configuration not stated)
inactive: growth inhibition [1] -5.15% | growth inhibition [2] -22.9% | viability increase [3] -0.7% | viability [4] 89.6% | viability [5] 87.9% | inhibition [6] 2.81% | RAM network inhibition [7] 1.87%

CCOC(=O)CC(=O)Nc1ccc(Br)cc1C(=O)O
inactive: growth inhibition [1] -18.4% | growth inhibition [2] -18.8% | viability increase [3] 1.24% | viability [4] 101% | viability [5] 97.2% | inhibition [6] 2.16% | RAM network inhibition [7] 7.52%

O=C(CN1CCN(Cc2ccccc2Cl)C1=O)NCC1CCCO1 (configuration not stated)
inactive: growth inhibition [1] 4.72% | growth inhibition [2] -0.62% | viability increase [3] -2.68% | viability [4] 97.2% | viability [5] 95.5% | inhibition [6] 0.35% | RAM network inhibition [7] 1.49%

Cc1cc(C)c(NC(=O)CN2CCN(C)CC2)c(C)c1
inactive: growth inhibition [1] -1.99% | growth inhibition [2] 4.72% | viability increase [3] -1.53% | viability [4] 112% | viability [5] 92.3% | inhibition [6] 2.21% | RAM network inhibition [7] 1.38%

Cc1cc(Nc2cc(C(=O)O)ccc2C)n2ncnc2n1
inactive: growth inhibition [1] 4.96% | growth inhibition [2] -2.32% | viability increase [3] 0.41% | viability [4] 95.9% | viability [5] 102% | inhibition [6] 0.71% | RAM network inhibition [7] 0.57%

O=C(C1CCC(CNc2c(N3CCOCC3)c(=O)c2=O)CC1)N1CCN(c2ccccc2)CC1 (configuration not stated)
inactive: growth inhibition [1] -0.4% | growth inhibition [2] -8.31% | viability increase [3] -1.19% | viability [4] 95.8% | viability [5] 83.7% | inhibition [6] 2.86% | RAM network inhibition [7] 1.31%

O=C(c1ccco1)c1cn[nH]c1-c1ccc(Cl)cc1O
inactive: growth inhibition [1] -6.04% | growth inhibition [2] -8.45% | viability increase [3] -2.19% | viability [4] 95.6% | viability [5] 83.4% | inhibition [6] 1.42% | RAM network inhibition [7] 0.57%

CC(=O)N1C(C(=O)O)CSC1c1ccc(C)cc1 (configuration not stated)
inactive: growth inhibition [1] 4.69% | growth inhibition [2] 8.76% | viability increase [3] -0.04% | viability [4] 95.3% | viability [5] 95.6% | inhibition [6] -0.43% | RAM network inhibition [7] -1.41%

O=C(Nc1nnc(-c2ccc3c(c2)OCCO3)o1)c1ccc(Cc2ccccc2)cc1
inactive: growth inhibition [1] -7.6% | growth inhibition [2] 6.34% | viability increase [3] -4.05% | viability [4] 46.1% | viability [5] 40.9% | inhibition [6] 1.59% | RAM network inhibition [7] 4.3%

O=C(Cn1nc(Cc2cccnc2)c2ccccc2c1=O)NCc1ccc2c(c1)OCO2
inactive: growth inhibition [1] 1.71% | growth inhibition [2] 5.04% | viability increase [3] -1.57% | viability [4] 97% | viability [5] 94.7% | inhibition [6] 0.55% | RAM network inhibition [7] -0.05%

Cc1cc2c(cc(C(=O)N3CCC(C(=O)NC4CCCC4)CC3)n2Cc2c(F)cccc2Cl)o1
inactive: growth inhibition [1] -3.7% | growth inhibition [2] -5.26% | viability increase [3] -1.51% | viability [4] 62% | viability [5] 54.8% | inhibition [6] 0.72% | RAM network inhibition [7] 3.45%

CCc1cc2c(=O)n(N)c(CCC(=O)O)nc2s1
inactive: growth inhibition [1] -14.9% | growth inhibition [2] -3.94% | viability increase [3] -1.37% | viability [4] 100% | viability [5] 96.1% | inhibition [6] 0.425% | RAM network inhibition [7] 8.13%

CCOC(=O)N1CCC(NC(=O)Cn2nc(Cc3ccncc3)c3ccccc3c2=O)CC1
inactive: growth inhibition [1] -6.68% | growth inhibition [2] 3.71% | viability increase [3] -0.79% | viability [4] 94% | viability [5] 95.7% | inhibition [6] -0.58% | RAM network inhibition [7] 0.52%

Cc1c(Br)cc(C(=O)N2CCCC2)c(C)c1C
inactive: growth inhibition [1] -12.7% | growth inhibition [2] -11.1% | viability increase [3] -2.86% | viability [4] 102% | viability [5] 98.9% | inhibition [6] 0.205% | RAM network inhibition [7] 3.08%

CCOc1ccc(C(F)(F)F)cc1NC(C)=O
inactive: growth inhibition [1] -6.15% | growth inhibition [2] -9.57% | viability increase [3] -3.24% | viability [4] 90.4% | viability [5] 90.3% | inhibition [6] 0.62% | RAM network inhibition [7] 3.29%

COc1ccc(C2CC(=O)N3CN(c4ccc(C)c(Cl)c4)CSC3=C2C#N)cc1 (configuration not stated)
inactive: growth inhibition [1] 5.58% | growth inhibition [2] 21.9% | viability increase [3] -5.36% | viability [4] 90.1% | viability [5] 89.5% | inhibition [6] 0.91% | RAM network inhibition [7] -1.96%

CCN1C(=O)c2ccccc2S(=O)c2ccc(C(=O)N3CCN(C(=O)c4ccco4)CC3)cc21 (configuration not stated)
inactive: growth inhibition [1] -1.51% | growth inhibition [2] 7.19% | viability increase [3] -2.16% | viability [4] 101% | viability [5] 92.5% | inhibition [6] 1.33% | RAM network inhibition [7] 7.96%

COc1ccc(NC(=O)CCCC2=NS(=O)(=O)c3ccccc3N2)cc1
inactive: growth inhibition [1] -8.46% | growth inhibition [2] -7.47% | viability increase [3] -3.01% | viability [4] 103% | viability [5] 99.3% | inhibition [6] 1.23% | RAM network inhibition [7] 3.11%

CCN(CC)C(=O)C1CCCN(C/C=C/c2ccccc2)C1 (configuration not stated)
inactive: growth inhibition [1] -5% | growth inhibition [2] -9.31% | viability increase [3] -0.55% | viability [4] 84.9% | viability [5] 90.9% | inhibition [6] 0.74% | RAM network inhibition [7] -1.53%

COc1ccc(N2CCC(CNC(=O)Nc3ccc(C)c(C)c3)C2)cc1 (configuration not stated)
inactive: growth inhibition [1] -8.33% | growth inhibition [2] -2.14% | viability increase [3] 1.23% | viability [4] 91.2% | viability [5] 74.8% | inhibition [6] 0.77% | RAM network inhibition [7] 2.95%

CCN(CC)CC(O)COc1ccccc1C(=O)CCc1ccccc1 (configuration not stated)
inactive: growth inhibition [1] -17.4% | growth inhibition [2] -14.3% | viability increase [3] -4.88% | viability [4] 73% | viability [5] 80.5% | inhibition [6] 0.58% | RAM network inhibition [7] 4.17%

Cc1c(C(=O)NCc2cccnc2)oc2ccc(S(=O)(=O)N3CC(C)CC(C)C3)cc12 (configuration not stated)
inactive: growth inhibition [1] -3.33% | growth inhibition [2] 16.4% | viability increase [3] -4.52% | viability [4] 93% | viability [5] 87.1% | inhibition [6] 1.87% | RAM network inhibition [7] 2.77%

Cc1cc(NC(=O)CSc2c(C)[nH]c3ccccc23)no1
inactive: growth inhibition [1] -11.4% | growth inhibition [2] -4.25% | viability increase [3] -1.25% | viability [4] 104% | viability [5] 89.4% | inhibition [6] 0.94% | RAM network inhibition [7] 4.64%

O=C(NCCn1ccc2ccccc21)c1ccc2c(c1)OCO2
inactive: growth inhibition [1] -2.72% | growth inhibition [2] -4.68% | viability increase [3] 0.1% | viability [4] 101% | viability [5] 94.4% | inhibition [6] 0.58% | RAM network inhibition [7] 6.97%

CCN(CC)C(=O)CSc1ccccc1N
inactive: growth inhibition [1] -16.2% | growth inhibition [2] -9.23% | viability increase [3] -1.98% | viability [4] 89.5% | viability [5] 94.4% | inhibition [6] 0.885% | RAM network inhibition [7] 5.73%

COCC(=O)Nc1cc(C)c2c(=O)oc3ccccc3c2n1
inactive: growth inhibition [1] 1.37% | growth inhibition [2] 5.79% | viability increase [3] -1.64% | viability [4] 96% | viability [5] 94% | inhibition [6] -0.92% | RAM network inhibition [7] 2.67%

COc1cccc(C(=O)NCC(c2cccnc2)N2CCN(c3ccccc3OC)CC2)c1 (configuration not stated)
inactive: growth inhibition [1] 1.37% | growth inhibition [2] -13.1% | viability increase [3] -2.58% | viability [4] 84.3% | viability [5] 78% | inhibition [6] 1.87% | RAM network inhibition [7] 1.46%

CCOC(=O)C1=C(CS(=O)(=O)c2ccccc2)NC(=O)NC1c1ccccc1OCC (configuration not stated)
inactive: growth inhibition [1] -15.1% | growth inhibition [2] -5.42% | viability increase [3] 0.13% | viability [4] 98.7% | viability [5] 101% | inhibition [6] 2.07% | RAM network inhibition [7] -0.04%

CCOC(=O)N1CCN(C(c2ccc(C(C)C)cc2)c2sc3nc(C)nn3c2O)CC1 (configuration not stated)
inactive: growth inhibition [1] -1.48% | growth inhibition [2] -10.5% | viability increase [3] 2.48% | viability [4] 102% | viability [5] 91% | inhibition [6] 0.2% | RAM network inhibition [7] 0.93%

COc1ccc(NC(=O)Nc2cccc(OC)c2)cc1
inactive: growth inhibition [1] -3.64% | growth inhibition [2] -19.4% | viability increase [3] -0.65% | viability [4] 95.3% | viability [5] 93.4% | inhibition [6] 1.02% | RAM network inhibition [7] 1.14%

COc1ccc(N2CSC3=C(C#N)C(c4ccc(OC)c(OC)c4)CC(=O)N3C2)c(OC)c1 (configuration not stated)
inactive: growth inhibition [1] 18.8% | growth inhibition [2] 22.1% | viability increase [3] -4.13% | viability [4] 79.5% | viability [5] 81.7% | inhibition [6] 1.88% | RAM network inhibition [7] 0.93%

Nc1nc(SCC(=O)NCCCO)nc2sc3c(c12)CCC3
inactive: growth inhibition [1] -8.84% | growth inhibition [2] -4.31% | viability increase [3] -1.44% | viability [4] 96.1% | viability [5] 94% | inhibition [6] 1.44% | RAM network inhibition [7] 0.31%

Cn1c(=O)c2c(SCC(=O)NCc3ccco3)nc(CC(C)(C)C)nc2n(C)c1=O
inactive: growth inhibition [1] -3.79% | growth inhibition [2] -0.895% | viability increase [3] -4.81% | viability [4] 72.5% | viability [5] 70.6% | inhibition [6] 0.775% | RAM network inhibition [7] 5.97%
